Data as given in ChEMBL document CHEMBL4680165, “β-Lactams with antiproliferative and antiapoptotic activity in breast and chemoresistant colon cancer cells” (Eur J Med Chem, 2020).
Activity calls are given as the source filed them. No cut-off for these calls is given here.

Legend:
[1] = test system: HT-29; assay: Antiangiogenic activity in human HT29 cells assessed as reduction in VEGF secretion at 5 uM after 24 hrs by ELISA; format: functional, cell-based
Summary of the method: (§1)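 HT-29 cells at 5 x 10^4 per well, cultured 24 h and then exposed to 5 µM compound. Conditioned medium collected on ice and stored at -80 °C. Cytokines and angiogenic, vascular-injury and chemokine factors measured by multiplex panels with overnight supernatant incubation (Angiogenesis Panel 1 and Vascular Injury Panel 2 same day). Medium undiluted except 1:4 for Vascular Injury Panel 2. Secretion normalised to lysate protein by BCA.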

[2] = test system: HT-29; assay: Antiangiogenic activity in human HT-29 cells assessed as increase in IL-1RA secretion at 5 uM after 24 hrs by ELISA; format: functional, cell-based; summary of the method: as §1
[3] = test system: HT-29; assay: Antiproliferative activity against human HT-29 cells assessed as reduction in cell viability after 72 hrs by alamar blue assay; format: functional, cell-based; conditions: HT-29, 72 h
Summary of the method: (§2)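 Cells seeded at 5 x 10^3/well (MCF-7) or 1 x 10^4/well (HT-29, HEK-293T) and treated after 24 h with serial dilutions (0.001-100 µM) in 1% v/v ethanol vehicle. Alamar Blue 10% v/v added at 72 h, then 3-5 h at 37 °C in the dark; fluorescence ex 530/em 590 nm. Viability relative to vehicle; IC50 from dose-response curves; mean of three experiments in triplicate.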

[4] = Selectivity index, ratio of IC50 for human MCF7 cells to IC50 for human HT-29 cells assessed as reduction in cell viability after 72 hrs by alamar blue assay; format: functional
[5] = test system: HT-29; assay: Antiangiogenic activity in human HT29 cells assessed as reduction in IL-1alpha secretion at 5 uM after 24 hrs by ELISA; format: functional, cell-based; summary of the method: as §1
[6] = test system: HT-29; assay: Antiangiogenic activity in human HT29 cells assessed as reduction in IL-1beta secretion at 5 uM after 24 hrs by ELISA; format: functional, cell-based; summary of the method: as §1
[7] = test system: MCF7; assay: Antiproliferative activity against human MCF7 cells assessed as reduction in cell viability after 72 hrs by alamar blue assay; format: functional, cell-based; conditions: MCF7, 72 h; summary of the method: as §2
[8] = Half life of the compound in phosphate buffer at pH 7.4 by HPLC analysis; format: physicochemical
Summary of the method: (§3)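 Compound stock was 1 mg/mL in mobile phase; 30 µL was diluted into 1 mL phosphate buffer (pH 4, 7.4 or 9) and held at 37 °C. Samples were taken at 0, 5, 30 and 60 min, then hourly to 24 h. Analysis was reverse-phase C18 HPLC with acetonitrile/water mobile phase at 1 mL/min and detection at 254 nm.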

[9] = Half life of the compound in phosphate buffer at pH 9 by HPLC analysis; format: physicochemical; summary of the method: as §3
[10] = Half life of the compound in phosphate buffer at pH 4 by HPLC analysis; format: physicochemical; summary of the method: as §3
[11] = species: Bos taurus; assay: Inhibition of bovine brain tubulin polymerization at 10 uM measured at 30 sec interval for 30 mins in presence of GTP by turbidimetry-based spectrophotometric method
[12] = molecular target: T1, Tubulin (Homo sapiens) (UniProt P68371+Q9H4B7+P0DPH7+P68366+Q13509+Q71U36+P04350+Q3ZCM7+P07437+P68363+Q9BQE3+Q6PEY2+Q13885+Q9BVA1+Q9BUF5); assay: Induction of microtubule depolymerization in human MCF7 cells at 1 uM after 16 hrs by immunofluorescence staining based confocal microscopic analysis; format: cell-based
[13] = molecular target: T1, Tubulin (Homo sapiens); assay: Binding affinity to tubulin in human MCF7 cells assessed as inhibition of tubulin-EBI adduct formation preincubated for 2 hrs followed by EBI addition and measured after 1.5 hrs by Western blotting analysis; format: cell-based; conditions: time 3.5 hrs
Summary of the method: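 MCF-7 cells (5 × 10^4/well) were incubated overnight, then given vehicle (0.1% v/v ethanol) or compound at 10 µM for 2 h. Selected wells then received EBI (100 µM) for 1.5 h. Cells were washed in ice-cold PBS, lysed in Laemmli buffer and run on SDS-PAGE. Blots were probed for β-tubulin and the β-tubulin–EBI adduct, with GAPDH as loading control. Three independent experiments.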

[14] = test system: UDP-glucuronosyltransferases (UGTs); assay: Metabolic stability in human liver microsomes assessed as UGT-mediated N-glucuronidation by measuring half life at 3 uM measured up to 45 mins by LC-MS/MS analysis; format: ADME; conditions: microsomes, 0.75 h, 3 µM
Summary of the method: (§4)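 Pooled human liver microsomes (0.5 mg/mL protein final) with alamethicin (25 µg/mg) in 0.1 M phosphate pH 7.4, compound 3 µM final (0.25% DMSO), preincubated 37 °C. Reaction started with UDPGA (1 mM final). Sampled at 0, 5, 15, 30, 45 min into methanol, analysed by LC-MS/MS. Minus-UDPGA control run 45 min. Single incubations; t½ and CLint taken from the elimination rate constant.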

[15] = test system: UDP-glucuronosyltransferases (UGTs); assay: Metabolic stability in human liver microsomes assessed as UGT-mediated N-glucuronidation by measuring intrinsic clearance at 3 uM measured up to 45 mins by LC-MS/MS analysis; format: ADME; conditions: microsomes, 0.75 h, 3 µM; summary of the method: as §4

| IC50 [3] | IC50 [7] | Compound | Ratio IC50 [4] | further results |
| --- | --- | --- | --- | --- |
| 15 nM | 22 nM | COc1ccc([C@H]2CC(=O)N2c2cc(OC)c(OC)c(OC)c2)cc1F | 1.47 | Activity [1]: inactive; Activity [2]: Active; Activity [5]: inactive; Activity [6]: inactive |
| 167 nM | 141 nM | COc1ccc([C@H]2[C@H](N)C(=O)N2c2cc(OC)c(OC)c(OC)c2)cc1Cl | 0.84 | half-life [8]: > 24 h; half-life [9]: > 24 h; half-life [10]: > 24 h |
| 355 nM | 648 nM | COc1ccc([C@H]2[C@H](c3ccccc3)C(=O)N2c2cc(OC)c(OC)c(OC)c2)cc1I | 1.83 | half-life [8]: 14 h; half-life [9]: 5 h; half-life [10]: 15 h |
| 9 nM | 44 nM | COc1ccc([C@H]2[C@H](O)C(=O)N2c2cc(OC)c(OC)c(OC)c2)cc1Br | 4.89 | inhibition [11]: Active |
| 1050 nM | 1350 nM | C=C(C)[C@@H]1C(=O)N(c2cc(OC)c(OC)c(OC)c2)[C@H]1c1ccc(OC)c(I)c1 | 1.29 | – |
| 189 nM | 317 nM | COc1ccc([C@H]2CC(=O)N2c2cc(OC)c(OC)c(OC)c2)cc1C | 1.68 | – |
| 678 nM | 323 nM | C=C(C)[C@@H]1C(=O)N(c2cc(OC)c(OC)c(OC)c2)[C@H]1c1ccc(OC)c(F)c1 | 0.48 | – |
| 154 nM | 140 nM | COc1ccc([C@@H]2N(c3cc(OC)c(OC)c(OC)c3)C(=O)C2(Cl)Cl)cc1Cl | 0.91 | – |
| 64 nM | 60 nM | COc1ccc([C@H]2CC(=O)N2c2cc(OC)c(OC)c(OC)c2)cc1Br | 0.94 | – |

The next lines start with the molecule.

| Compound | IC50 [3] | IC50 [7] | Ratio IC50 [4] | further results |
| --- | --- | --- | --- | --- |
| COc1ccc([C@H]2[C@H](c3ccccc3)C(=O)N2c2cc(OC)c(OC)c(OC)c2)cc1O | 430 nM | 4 nM | 0.01 | Activity [1]: inactive; Activity [2]: Active; Activity [5]: inactive; Activity [6]: inactive |
| CC(=O)O[C@H]1C(=O)[C@@]2(C)[C@H]([C@H](OC(=O)c3ccccc3)[C@]3(O)C[C@H](OC(=O)[C@H](O)[C@@H](NC(=O)c4ccccc4)c4ccccc4)C(C)=C1C3(C)C)[C@]1(OC(C)=O)CO[C@@H]1C[C@@H]2O | – | – | – | Activity [12]: Active |
| COc1ccc([C@H]2[C@H](O)C(=O)N2c2cc(OC)c(OC)c(OC)c2)cc1Cl | 18 nM | 12 nM | 0.67 | inhibition [11]: Active |
| COc1ccc([C@H]2[C@H](Oc3ccccc3)C(=O)N2c2cc(OC)c(OC)c(OC)c2)cc1Cl | 314 nM | 430 nM | 1.37 | half-life [8]: > 15 h; half-life [9]: > 15 h; half-life [10]: > 15 h |
| COc1ccc([C@H]2[C@H](Cl)C(=O)N2c2cc(OC)c(OC)c(OC)c2)cc1I | 190 nM | 421 nM | 2.22 | – |
| COc1ccc(/C=C\c2cc(OC)c(OC)c(OC)c2)cc1O [COMBRETASTATIN A4] | 4160 nM | 4 nM | 0.001 | inhibition [11]: Active; Activity [13]: Active; t1/2 [14]: 2.71 min; CLH [15]: 645 µL/min/mg |
| C=C[C@@H]1C(=O)N(c2cc(OC)c(OC)c(OC)c2)[C@H]1c1ccc(OC)c(I)c1 | 306 nM | 215 nM | 0.7 | – |
| C=C(C)[C@@H]1C(=O)N(c2cc(OC)c(OC)c(OC)c2)[C@H]1c1ccc(OC)c(Br)c1 | 333 nM | 284 nM | 0.83 | – |
| C=C[C@@H]1C(=O)N(c2cc(OC)c(OC)c(OC)c2)[C@H]1c1ccc(OC)c(Br)c1 | 91 nM | 88 nM | 0.97 | – |
| COc1ccc([C@H]2[C@H](Cl)C(=O)N2c2cc(OC)c(OC)c(OC)c2)cc1Br | 194 nM | 603 nM | 3.12 | – |
